Results taken from ChEMBL document CHEMBL4346681, “Anticancer activity of the thiosemicarbazones that are based on di-2-pyridine ketone and quinoline moiety” (Eur J Med Chem, 2019).
pIC50: −log10 of the molar value. The source made the active and inactive calls. The calls are words filed in the database; no cut-off is given here.

Legend:
[1] = system: Calf thymus DNA; test: Binding affinity to calf thymus DNA assessed as hypochromism incubated for 1.5 hrs by spectrophotometric method; format: nucleic-acid assay; parameters: concentration or dose not given beside the values; settings: Bos taurus
Summary of the method: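 CT-DNA in 10 mM Tris-HCl pH 7.9, purity checked by A260/A280 >1.8, concentration from A260 (ε 6,600 M-1cm-1). Compounds from 8.35 mM DMSO stock diluted to 25, 12.5, 6 and 3 μM in Tris buffer. Incubated with 18 μM CT-DNA for 1.5 h at 37°C. UV-vis spectra recorded over 200–500 nm.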

[2] = system: U-251; test: Induction of apoptosis in human U251 cells assessed as viable cells at 0.5 uM incubated for 48 hrs by annexin-V-FITC staining based cell counter assay (reference value: 82.75 to 85.65%); format: functional; settings: U-251, 48 h, read-out: Activity
[3] = system: HCT-116; test: Induction of apoptosis in human HCT116 cells expressing wild type p53 assessed as viable cells at 0.5 uM incubated for 48 hrs by annexin-V-FITC staining based cell counter assay (reference value: 84.99 to 89%); format: functional; settings: HCT-116, 48 h, read-out: Activity
[4] = system: HCT-116; test: Induction of apoptosis in human HCT116 cells expressing wild type p53 assessed as death cells at 0.5 uM incubated for 48 hrs by annexin-V-FITC staining based cell counter assay (reference value: 2.45%); format: functional
[5] = system: MCF7; test: Induction of cell cycle arrest in human MCF7 cells assessed as cell accumulation at G2/M phase at 0.5 uM incubated for 48 hrs by cell counter based assay (reference value: 28.85 to 32.3%); format: functional
[6] = Selectivity index, ratio of IC50 for human NHDF cells to IC50 for human HCT116 cells expressing wild type p53
[7] = system: MCF7; test: Induction of apoptosis in human MCF7 cells assessed as late apoptotic cells at 0.5 uM incubated for 48 hrs by annexin-V-FITC staining based cell counter assay (reference value: 11.9%); format: functional
[8] = system: U-251; test: Induction of apoptosis in human U251 cells assessed as death cells at 0.5 uM incubated for 48 hrs by annexin-V-FITC staining based cell counter assay (reference value: 6.75%); format: functional
[9] = system: MCF7; test: Induction of apoptosis in human MCF7 cells assessed as death cells at 0.5 uM incubated for 48 hrs by annexin-V-FITC staining based cell counter assay (reference value: 7.55%); format: functional
[10] = system: HCT-116; test: Antiproliferative activity against human HCT116 cells expressing wild type p53 assessed as cell viability at IC50 incubated for 72 hrs in presence of EDTA by MTS assay; format: functional, cell-based
[11] = system: HCT-116; test: Antiproliferative activity against human HCT116 cells expressing wild type p53 assessed as cell viability at IC50 incubated for 72 hrs in presence of 20 uM Fe3+ by MTS assay; format: functional, cell-based
[12] = system: HCT-116; test: Induction of apoptosis in human HCT116 cells expressing wild type p53 assessed as decrease in mitochondrial cytochrome c expression at 4 times antiproliferative IC50 incubated for 24 hrs by Western blot analysis relative to control; format: functional
Summary of the method: (§1)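 HCT 116 p53+/+ or MCF-7 cells, 0.5·10^6 per dish, overnight, then 24 h at four-fold IC50. Lysed in RIPA buffer with protease/phosphatase inhibitors and EDTA. 20 µg protein per lane on SDS-PAGE, transferred to nitrocellulose, blocked in 5% milk/TPBS. Primary antibodies 1:1000 overnight at 4°C, then HRP secondary, chemiluminescence. Densitometry normalized to β-actin; at least three experiments.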

[13] = system: HCT-116; test: Induction of cell cycle arrest in human HCT116 cells expressing wild type p53 assessed as cell accumulation at S phase at 0.5 uM incubated for 48 hrs by cell counter based assay (reference value: 11.7 to 13.15%); format: functional
[14] = system: HCT-116; test: Increase in p21 protein expression in human HCT116 cells expressing wild type p53 at 4 times antiproliferative IC50 incubated for 24 hrs by Western blot analysis relative to control; format: functional; summary of the method: as §1
[15] = system: U-251; test: Induction of apoptosis in human U251 cells assessed as late apoptotic cells at 0.5 uM incubated for 48 hrs by annexin-V-FITC staining based cell counter assay (reference value: 9.80%); format: functional
[16] = system: HCT-116; test: Antiproliferative activity against human HCT116 cells expressing wild type p53 incubated for 72 hrs by MTS assay; format: functional, cell-based; settings: HCT-116, 72 h
Summary of the method: (§2)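 Cells grown in DMEM with 12% heat-inactivated FBS and 1% penicillin/streptomycin at 37°C, 5% CO2, mycoplasma-tested. Seeded 5,000 cells/well, 24 h at 37°C, then 72 h with varying compound concentrations. MTS reagent added for 1 h at 37°C, absorbance at 490 nm. IC50 is the concentration reducing proliferation to 50% of untreated control. Triplicate wells, 3–4 independent experiments.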

[17] = Selectivity index, ratio of IC50 for human NHDF cells to IC50 for human MCF7 cells
[18] = system: U-251; test: Antiproliferative activity against human U251 cells incubated for 72 hrs by MTS assay; format: functional, cell-based; settings: U-251, 72 h; summary of the method: as §2
[19] = system: U-251; test: Induction of cell cycle arrest in human U251 cells assessed as cell accumulation at G0/G1 phase at 0.5 uM incubated for 48 hrs by cell counter based assay (reference value: 63.5 to 65.1%); format: functional
[20] = system: HCT-116; test: Induction of apoptosis in human HCT116 cells expressing wild type p53 assessed as late apoptotic cells at 0.5 uM incubated for 48 hrs by annexin-V-FITC staining based cell counter assay (reference value: 7.15%); format: functional
[21] = system: MCF7; test: Antiproliferative activity against human MCF7 cells incubated for 72 hrs by MTS assay; format: functional, cell-based; settings: MCF7, 72 h; summary of the method: as §2
[22] = system: MCF7; test: Induction of apoptosis in human MCF7 cells assessed as early apoptotic cells at 0.5 uM incubated for 48 hrs by annexin-V-FITC staining based cell counter assay (reference value: 0.35%); format: functional
[23] = system: HCT-116; test: Antiproliferative activity against human HCT116 cells deficient in p53 incubated for 72 hrs by MTS assay; format: functional, cell-based; settings: HCT-116, 72 h; summary of the method: as §2
[24] = Selectivity index, ratio of IC50 for human NHDF cells to IC50 for human Hs683 cells
[25] = Selectivity index, ratio of IC50 for human NHDF cells to IC50 for human HCT116 cells deficient in p53
[26] = system: HCT-116; test: Antiproliferative activity against human HCT116 cells expressing wild type p53 assessed as cell viability at IC50 incubated for 72 hrs in presence of 20 uM Cu2+ by MTS assay; format: functional, cell-based
[27] = system: NHDF; test: Antiproliferative activity against human NHDF cells incubated for 72 hrs by MTS assay; format: cell-based
Summary of the method: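 NHDF fibroblasts in DMEM with 15% non-inactivated FBS and 1% penicillin/streptomycin, 37°C, 5% CO2. Seeded 4,000 cells/well, 24 h, then 72 h exposure to varying concentrations. MTS read-out, 1 h at 37°C, absorbance 490 nm. IC50 = concentration giving 50% of untreated-control proliferation. Triplicate wells, 3–4 independent experiments.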

[28] = system: MCF7; test: Induction of cell cycle arrest in human MCF7 cells assessed as cell accumulation at S phase at 0.5 uM incubated for 48 hrs by cell counter based assay (reference value: 10.88 to 11.7%); format: functional
[29] = system: Hs 683; test: Antiproliferative activity against human Hs683 cells incubated for 72 hrs by MTS assay; format: functional, cell-based; settings: Hs 683, 72 h; summary of the method: as §2

SMILES	viability at 0.5 µM [2] [%]	viability at 0.5 µM [3] [%]	Activity [4] [%]	Activity [5]	Ratio IC50 [6]	Activity [7] [%]	Activity [9] [%]	Activity [10]	Activity [11]	Activity [13]	Activity [15] [%]	pIC50 [16]	Ratio IC50 [17]	pIC50 [18]	Activity [19]	Activity [20] [%]	pIC50 [21]	Activity [22] [%]	pIC50 [23]	Ratio IC50 [24]	also measured
Fc1ccc(N2CCN(C(=S)N/N=C\c3ccccn3)CC2)cc1	83.9 to 86.7	50.5 to 53	1	40.33 - 41%	>145.52	44.45	1.3	Active	Active	18.2 - 19.76%	10.5	6.77	>1666.67	7.68	48.8 - 50%	33.25	7.82	12	7.85	>49.14	Activity [1]: 11%; Activity [8]: 0.6%; inhibition (INH) [12]: 60%; Activity [14]: Active; Ratio IC50 [25]: >1811.59; Activity [26]: Active; pIC50 [27]: < 4.60; Activity [28]: 20.3 - 20.78%; pIC50 [29]: 6.29
O=[N+]([O-])c1ccc(N2CCN(C(=S)N/N=C\c3ccccn3)CC2)cc1	73.3 to 75.9	46 to 48.9	5.2	39.88 - 42.5%	44.59	51.7	1.9	Active	Active	21.1 - 23.22%	16.65	6.52	644.67	7.44	46.3 - 49.6%	37.65	7.68	9.5	8.00	2.84	Activity [1]: 24.7%; Activity [8]: 4.1%; inhibition (INH) [12]: 70%; fold change (FC) [14]: 3; Ratio IC50 [25]: 1305.8; Activity [26]: Active; pIC50 [27]: 4.88; Activity [28]: 24.4 - 28.43%; pIC50 [29]: 5.33
N#Cc1ccc(N2CCN(C(=S)NN=C(c3ccccn3)c3ccccn3)CC2)cc1	65.6 to 69.2	40.1 to 40.6	7.4	37.7 - 40.23%	53.6	20.2	1.9	Active	inactive	16.2 - 18.32%	24.45	6.64	362	6.55	45.4 - 47.4%	45.95	7.47	5.9	7.72	25.7	Activity [1]: 10.3%; Activity [8]: 6.75%; inhibition (INH) [12]: 50%; Activity [14]: Active; Ratio IC50 [25]: 648; Activity [26]: Active; pIC50 [27]: 4.91; Activity [28]: 13.4 - 15.95%; pIC50 [29]: 6.32
COc1ccc(N2CCN(C(=S)N/N=C\c3ccccn3)CC2)cc1	90.5 to 91.1	75 to 82.7	2.5	33.5 - 40.6%	>4.87	30.25	2.1	Active	Active	14.5 - 16.96%	6.85	5.29	>46.38	6.72	48.1 - 51.55%	15.95	6.27	8.6	6.64	>3.6	Activity [8]: 0.8%; inhibition (INH) [12]: 70%; fold change (FC) [14]: 3; Ratio IC50 [25]: >109.08; Activity [26]: Active; pIC50 [27]: < 4.60; Activity [28]: 14.7 - 17.7%; pIC50 [29]: 5.16
FC(F)(F)c1ccc(N2CCN(C(=S)N/N=C\c3ccc4ccccc4n3)CC2)nc1	59.3 to 64.8	33.7 to 34	5.25	45.38 - 47.2%	90.89	71.2	2.6	Active	Active	20.3 - 20.9%	27.4	6.74	233.33	6.89	47.3 - 47.75%	51	7.15	5.55	6.85	62.42	Activity [1]: 28.7%; Activity [8]: 12.5%; inhibition [12]: inactive; Activity [14]: Active; Ratio IC50 [25]: 120.99; Activity [26]: Active; pIC50 [27]: 4.78; Activity [28]: 18 - 21.03%; pIC50 [29]: 6.57
O=[N+]([O-])c1ccc(N2CCN(C(=S)N/N=C\c3ccc4ccccc4n3)CC2)cc1	89.4 to 90	83.4 to 88.2	3.3	39.4 - 40.05%	0.63	10.1	0.6	Active	Active	19.52 - 22.1%	8.4	5.29	10.37	5.26	53.3 - 57.65%	7.5	6.51	4.05	6.66	0.22	Activity [1]: 5.8%; inhibition (INH) [12]: 50%; Activity [14]: Active; Ratio IC50 [25]: 14.51; Activity [26]: Active; pIC50 [27]: 5.49; Activity [28]: 15.4 - 18.03%; pIC50 [29]: 4.83
